Data published in ChEMBL document CHEMBL5625173, “Antimycobacterial pyridine carboxamides: From design to in vivo activity” (Eur J Med Chem, 2023).
In brackets after ≈: the same amount, converted by molar mass. Activity calls are given as the source filed them. The rule behind the calls is not given here.

Key:
Mycolicibacterium aurum = test: Antimycobacterial activity against Mycobacterium aurum by alamar blue staining based microplate analysis; assay type: functional
How it was run: (§1)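 Microplate Alamar Blue assay, one of six mycobacterial strains tested (Mtb H37Rv, Mtb H37Ra, M. kansasii, M. avium, M. smegmatis, M. aurum); value reported as MIC.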

[1] = Cytotoxicity against human HepG2 cells assessed as inhibition of cell viability; assay type: toxicity, cell-based
[2] = system: Mycobacterium tuberculosis; test: Antimycobacterial activity against Mycobacterium tuberculosis H37Ra by alamar blue staining based microplate analysis; assay type: functional
How it was run: (§2)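 Microplate Alamar Blue assay. MIC values read at pH 6.6 (neutral). One acidic-pH test at pH 5.6 is footnoted separately.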

Mycobacterium avium = test: Antimycobacterial activity against Mycobacterium avium by alamar blue staining based microplate analysis; assay type: functional; how it was run: as §2
Mycobacterium kansasii = test: Antimycobacterial activity against Mycobacterium kansasii by alamar blue staining based microplate analysis; assay type: functional; how it was run: as §1
[3] = system: Mycolicibacterium smegmatis; test: Antimycobacterial activity against Mycobacterium smegmatis by alamar blue staining based microplate analysis; assay type: functional; how it was run: as §1
[4] = system: Mycobacterium tuberculosis; test: Antimycobacterial activity against Mycobacterium tuberculosis H37Rv by alamar blue staining based microplate analysis; assay type: functional; how it was run: as §2
[5] = Selectivity index, ratio of IC50 for cytotoxicity against human HepG2 cells to MIC for antimycobacterial activity against Mycobacterium tuberculosis H37Rv; assay type: toxicity, cell-based; conditions: read-out: Selectivity Index
[6] = Metabolic stability in human liver microsomes assessed as intrinsic clearance at 3 uM incubated for 45 mins by HPLC analysis; assay type: ADME, Microsome; conditions: read-out: CLH
How it was run: (§3)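 Ammonium salt or lactone, 3 μM, incubated with human liver microsomes at physiological pH; reactions stopped at 0, 5, 15, 30 and 45 min and analysed by HPLC-MS; k, t1/2 and intrinsic clearance calculated from the HPLC-MS records.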

[7] = Metabolic stability in human liver microsomes assessed as half life at 3 uM incubated for 45 mins by HPLC-MS analysis; assay type: ADME, Microsome; how it was run: as §3
[8] = system: Mycobacterium tuberculosis; test: Antimycobacterial activity against Mycobacterium tuberculosis IZAK by alamar blue staining based microplate analysis; assay type: functional
[9] = Drug metabolism in human liver microsomes assessed as M1 metabolite formation at 90 uM incubated for 3 hrs; assay type: ADME, Microsome
How it was run: (§4)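 Phase I metabolite identification: ammonium salt of the compound (for solubility) or its lactone, 90 μM, incubated with human liver microsomes for 3 h; metabolites detected by HPLC-MS, positive ion mode, by m/z.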

[10] = system: Mycobacterium tuberculosis; test: Antimycobacterial activity against Mycobacterium tuberculosis MAT1 by alamar blue staining based microplate analysis; assay type: functional
[11] = Drug metabolism in human liver microsomes assessed as M2 metabolite formation at 90 uM incubated for 3 hrs; assay type: ADME, Microsome; how it was run: as §4
[12] = system: Mycobacterium tuberculosis; test: Antimycobacterial activity against Mycobacterium tuberculosis H37Rv infected in mouse assessed as reduction in colony formation in spleen at 50 mg/kg administered for 28 days; assay type: functional, organism-based; conditions: time 28.0 day
How it was run: (§5)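 Mice infected intranasally with Mtb H37Rv; infection allowed to develop four weeks. Then dosed for 28 days with sodium salt forms as water solution by gastric tube. Lung and spleen CFU determined and compared with untreated control group.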

[13] = system: Mycobacterium tuberculosis; test: Antimycobacterial activity against Mycobacterium tuberculosis H37Rv infected in mouse assessed as reduction in colony formation in lungs at 50 mg/kg administered for 28 days; assay type: functional, organism-based; conditions: time 28.0 day; how it was run: as §5

Structure (SMILES)	MIC (Mycolicibacterium aurum)	IC50 [1]	MIC [2]	MIC (Mycobacterium avium)	MIC (Mycobacterium kansasii)	MIC [3]	MIC [4]	selectivity ratio [5]	microsomal CLint at 3 µM [6]	half-life at 3 µM [7]	MIC [8]	Drug metabolism [9]	MIC [10]	Drug metabolism [11]	Activity [12]	Activity [13]
Cc1cc(C(=O)Nc2ccc(C(=O)O)c(O)c2)cc(Cl)n1	≥ 500 µg/mL	> 1000 µM	250 µg/mL (≈ 815 µM)	> 100 µg/mL	> 100 µg/mL	≥ 500 µg/mL	50 µg/mL (≈ 163 µM)									
Cc1cc(C(=O)Nc2cnccn2)ccn1	≥ 250 µg/mL	> 1000 µM	≥ 250 µg/mL	> 100 µg/mL	> 100 µg/mL	≥ 250 µg/mL	> 100 µg/mL									
O=C(Nc1ccc(C(=O)O)c(O)c1)c1ccccn1	62.5 µg/mL (≈ 242 µM)	> 1000 µM	250 µg/mL (≈ 968 µM)	> 100 µg/mL	50 µg/mL (≈ 194 µM)	15.6 µg/mL (≈ 60.5 µM)	1.56 µg/mL (≈ 6.04 µM)	166								
Nc1ccc(C(=O)O)cc1 [AMINOBENZOIC ACID]	250 µg/mL (≈ 1820 µM)	> 1000 µM	250 µg/mL (≈ 1820 µM)	> 100 µg/mL	> 100 µg/mL	≥ 500 µg/mL	> 100 µg/mL									
O=C(Nc1cnccn1)c1ccccn1	≥ 500 µg/mL	> 1000 µM	250 µg/mL (≈ 1250 µM)	> 100 µg/mL	> 100 µg/mL	≥ 500 µg/mL	> 100 µg/mL									
COc1ccnc(C(=O)Nc2ccc(C(=O)O)c(O)c2)c1	62.5 µg/mL (≈ 217 µM)	> 1000 µM	31.2 µg/mL (≈ 108 µM)	> 100 µg/mL	> 100 µg/mL	125 µg/mL (≈ 434 µM)	1.56 µg/mL (≈ 5.41 µM)	185								
O=C(Nc1ccc(C(=O)O)c(O)c1)c1ccc2ccccc2n1	15.6 µg/mL (≈ 50.7 µM)	> 1000 µM	31.2 µg/mL (≈ 101 µM)	100 µg/mL (≈ 324 µM)	100 µg/mL (≈ 324 µM)	31.2 µg/mL (≈ 101 µM)	1.56 µg/mL (≈ 5.06 µM)	198	2.2 µL/min/mg	10.5 h	6.25 µg/mL (≈ 20.3 µM)	Metabolite_Detected	12.5 µg/mL (≈ 40.5 µM)	Metabolite_Detected		
O=C(Nc1cnccn1)c1cccc(Cl)n1	≥ 500 µg/mL	> 250 µM	≥ 500 µg/mL	> 100 µg/mL	50 µg/mL (≈ 213 µM)	≥ 500 µg/mL	> 100 µg/mL									
O=C(Nc1cncc(Cl)n1)c1ccc(Cl)nc1	≥ 500 µg/mL	> 500 µM	≥ 500 µg/mL	> 100 µg/mL	> 100 µg/mL	≥ 500 µg/mL	100 µg/mL (≈ 372 µM)									
Cc1cc(C(=O)Nc2cnccn2)cc(Cl)n1	≥ 500 µg/mL	> 250 µM	≥ 500 µg/mL	> 100 µg/mL	> 100 µg/mL	≥ 500 µg/mL	> 100 µg/mL									
COc1ccnc(C(=O)Nc2cncc(Cl)n2)c1	250 µg/mL (≈ 945 µM)	> 500 µM	≥ 500 µg/mL	> 100 µg/mL	> 100 µg/mL	≥ 500 µg/mL	> 100 µg/mL									
O=C(Nc1cnccn1)c1ccc(Cl)nc1	≥ 250 µg/mL	> 1000 µM	≥ 250 µg/mL	> 100 µg/mL	> 100 µg/mL	≥ 250 µg/mL	> 100 µg/mL									
O=C(O)c1ccc(NC(=O)c2cccc(Cl)n2)cc1	250 µg/mL (≈ 904 µM)	> 250 µM	62.5 µg/mL (≈ 226 µM)	> 100 µg/mL	> 100 µg/mL	≥ 500 µg/mL	> 100 µg/mL									
O=C(O)c1ccc(NC(=O)c2ccc(Cl)nc2)cc1	250 µg/mL (≈ 904 µM)	> 250 µM	62.5 µg/mL (≈ 226 µM)	> 100 µg/mL	> 100 µg/mL	≥ 500 µg/mL	> 100 µg/mL									
O=C(Nc1ccc(C(=O)O)c(O)c1)c1ccc(Cl)nc1	≥ 250 µg/mL	> 1000 µM	125 µg/mL (≈ 427 µM)	100 µg/mL (≈ 342 µM)	12.5 µg/mL (≈ 42.7 µM)	≥ 250 µg/mL	1.56 µg/mL (≈ 5.33 µM)	188							Active	inactive
NNC(=O)c1ccncc1 [ISONIAZID]	3.91 µg/mL (≈ 28.5 µM)	> 1000 µM	0.25 µg/mL (≈ 1.82 µM)	12.5 µg/mL (≈ 91.1 µM)	12.5 µg/mL (≈ 91.1 µM)	15.6 µg/mL (≈ 114 µM)	0.2 µg/mL (≈ 1.46 µM)									
O=C(O)c1ccc(NC(=O)c2cccc(C(F)(F)F)n2)cc1	62.5 µg/mL (≈ 201 µM)	> 248 µM	62.5 µg/mL (≈ 201 µM)	> 100 µg/mL	50 µg/mL (≈ 161 µM)	≥ 500 µg/mL	50 µg/mL (≈ 161 µM)									
